Source: ChEMBL document CHEMBL4651341, “The discovery of a novel series of compounds with single-dose efficacy against juvenile and adult Schistosoma species” (PLoS Negl Trop Dis, 2021)

Legend:
Schistosoma mansoni [1] = test: Concentration required to kill 50% of 21 day old worms 5 days after drug treatment.; assay type: functional, organism-based; details: Puerto Rican, 120 h
Summary of the method: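 Juvenile S. mansoni (Puerto Rican strain) were perfused from CD1 mice 3 weeks post-infection and washed. They were cultured 6–8 per well in 200 µL DMEM with 2 mM glutamine, penicillin/streptomycin and 10% FCS at 37 °C, 5% CO2. Viability of individual worms was scored on day 5 after dosing (120 h).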

Schistosoma mansoni [2] = test: Concentration required to kill 50% of 42 day old worms 5 days after drug treatment.; assay type: functional, organism-based; details: Puerto Rican, 120 h
Summary of the method: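 Adult S. mansoni were perfused from CD1 mice 6 weeks post-infection and washed. They were cultured 3 pairs per well in 1 mL DMEM with 2 mM glutamine, penicillin/streptomycin and 10% FCS […] at 37 °C, 5% CO2. Viability of individual worms was scored on day 5 (120 h).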

[3] = Mean observed clearance in Swiss albino male mice at 1 mg/kg per compound (administered iv in a mixture of 5 compounds to 3 mice) assessed by LCMS/MS.; assay type: ADME, organism-based; details: male, Swiss albino, mouse, in vivo, read-out: Clearance (converted)
Summary of the method: (§1)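 Male Swiss albino mice (~30 g), 3 per experiment, mostly dosed as mixtures of 5 compounds iv via the lateral tail vein. Vehicle: 10% DMSO/90% 50 mM Na2HPO4 with 0.5% Tween-80. Blood sampled at 5, 15, 30 min and 1, 2, 4, 8, 24 h. Plasma stored at −20 °C and quantified by LC-MS after acetonitrile precipitation.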

[4] = Mean oral bioavailability in Swiss albino male mice at […] per compound (administered in a mixture of 5 compounds to 3 mice) assessed by LCMS/MS.; also: dose 2.5 mg/kg; assay type: ADME, organism-based; details: male, Swiss albino, mouse, in vivo, read-out: Bioavailability
[5] = Mean time to peak plasma concentration in Swiss albino male mice at […] per compound (administered orally in a mixture of 5 compounds to 3 mice) assessed by LCMS/MS.; assay type: ADME, organism-based; details: mouse, po
[6] = Mean AUC inf in Swiss albino male mice at 1 mg/kg per compound (administered iv in a mixture of 5 compounds to 3 mice) assessed by LCMS/MS.; assay type: ADME, organism-based; details: male, Swiss albino, mouse, in vivo; summary of the method: as §1
[7] = Concentration required to kill 50% HepG2 cells as detected by MTT staining; assay type: toxicity, cell-based; details: homo sapiens, read-out: TC50 (the source's name)

| Structure (SMILES) | EC50 (Schistosoma mansoni [1]) [µM] | also measured |
| --- | --- | --- |
| COc1ccc(-c2nnc3ccc(-c4ccnc(C(F)(F)F)c4)cn23)cc1OC | > 25 | – |
| CC(C)Oc1cccc(-c2cn3c(-c4ccc(O)cc4)cnc3cn2)c1 | 5.31 | EC50 (Schistosoma mansoni [2]): 4.43 µM |
| CC(C)Oc1cccc(-c2cn3c(-c4ccc(S(N)(=O)=O)cc4)cnc3cn2)c1 | 25 | – |
| COc1ccc(-c2nnc3ccc(-c4ccc5c(cnn5C)c4)cn23)cc1OC | > 25 | – |
| Cc1nc2cnc(-c3cccc(C(F)(F)F)c3)cn2c1-c1ccc(O)cc1 | 1.42 | EC50 (Schistosoma mansoni [2]): < 0.615 µM |
| CC(C)Oc1cccc(-c2cn3c(-c4cccc(CO)c4)cnc3cn2)c1 | > 25 | – |
| CC(C)Oc1cccc(-c2cn3c(-c4cccc(C#N)c4)cnc3cn2)c1 | > 25 | – |
| Oc1ccc(-c2cnc3cnc(C4=COCCC4)cn23)cc1 | > 25 | clearance [3]: 177 mL/min/kg; bioavailability [4]: 0.01%; Tmax [5]: 36 s; AUC(0-inf) [6]: 52.2 ng·h/mL |
| COc1ccc(-c2cnc3cnc(-c4cccc(CN)c4)cn23)cc1 | > 25 | – |
| COc1cccc(-c2nnc3ccc(-c4cccc(C(C)C)c4)cn23)n1 | 12.4 | – |
| CNC(=O)c1cccc(-c2ccc3nnc(-c4ccc(OC)c(OC)c4)n3c2)c1 | > 25 | – |
| COc1ccc(-c2nnc3ccc(-c4ccccn4)cn23)cc1OC | > 25 | – |
| COc1ncc(-c2nnc3ccc(-c4cccc(C(C)C)c4)cn23)cn1 | > 25 | – |
| COc1ccc(-c2nnc3ccc(-c4cccc(S(=O)(=O)N5CCOCC5)c4)cn23)cc1OC | > 25 | – |
| CC(C)c1cccc(-c2ccc3nnc(-c4cccnc4)n3c2)c1 | > 25 | – |
| CC(C)Oc1cccc(-c2cn3c(-c4cn[nH]c4)cnc3cn2)c1 | > 25 | – |

| Structure (SMILES) | EC50 (Schistosoma mansoni [1]) [µM] | also measured |
| --- | --- | --- |
| COc1ccc(-c2cnc3cnc(-c4cccc(S(=O)(=O)N5CCOCC5)c4)cn23)cc1 | > 25 | – |
| OCCn1cc(-c2cn3c(-c4ccc(O)cc4)cnc3cn2)cn1 | > 25 | – |
| Cc1ccc(-c2cnc3cnc(-c4cccc(OC(C)C)c4)cn23)cn1 | > 25 | – |
| CC(C)Oc1cccc(-c2ccc3nnc(-c4ccc5c(c4)ncn5C)n3c2)c1 | 25 | – |
| COc1cccc(-c2cnc3cnc(-c4cccc(OC(C)C)c4)cn23)c1 | 24.8 | – |
| CS(=O)(=O)c1ccc(-c2cnc3ccc(-c4cccc(S(C)(=O)=O)c4)nn23)cc1 | 24.9 | CC50 [7]: 11.9 µM |
| COc1cccc(OC)c1-c1nnc2ccc(-c3cccc(OC(C)C)c3)cn12 | > 25 | – |
| CC(C)c1cccc(-c2ccc3nnc(-c4ccc5[nH]ncc5c4)n3c2)c1 | > 25 | – |
| CC(C)c1cccc(-c2ccc3nnc(-c4cnc5[nH]ncc5c4)n3c2)c1 | > 25 | – |
| CC(C)c1cc(-c2cn3c(-c4c(F)cc(O)cc4F)c(C4CC4)nc3cn2)ccc1F | 0.00519 | EC50 (Schistosoma mansoni [2]): 0.00448 µM |
| CC(=O)c1cccc(-c2cn3c(-c4ccc(O)cc4)cnc3cn2)c1 | > 25 | – |
| CN(C)C(=O)c1ccc(-c2cn3c(-c4ccc(O)cc4)cnc3cn2)cc1 | > 25 | – |
| COc1ccc(-c2nnc3ccc(-c4cccc(OC(C)C)c4)cn23)c(OC)c1 | > 25 | – |
| COc1ccc(-c2cnc3cnc(-c4ccc(OC)nc4)cn23)cc1 | > 25 | – |
| CC(C)c1cccc(-c2ccc3nnc(-c4cccc(CO)c4)n3c2)c1 | > 25 | – |
